# Screens deposited in PubChem by several laboratories.
# FLuc stim CS: firefly luciferase counter-screen for stimulation assays. P08659. ATPlite luciferase biochemical, luminescence, 10 min; 0 = ATP-free wells, 1 = DMSO control. activation factor at 10 µM. 200,000 tested, under 10 active;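 active = luciferase activation factor, scaled between plate controls, of at least 2 with compound at 10 µM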
# Target sequence (P08659 whole entry, looked up): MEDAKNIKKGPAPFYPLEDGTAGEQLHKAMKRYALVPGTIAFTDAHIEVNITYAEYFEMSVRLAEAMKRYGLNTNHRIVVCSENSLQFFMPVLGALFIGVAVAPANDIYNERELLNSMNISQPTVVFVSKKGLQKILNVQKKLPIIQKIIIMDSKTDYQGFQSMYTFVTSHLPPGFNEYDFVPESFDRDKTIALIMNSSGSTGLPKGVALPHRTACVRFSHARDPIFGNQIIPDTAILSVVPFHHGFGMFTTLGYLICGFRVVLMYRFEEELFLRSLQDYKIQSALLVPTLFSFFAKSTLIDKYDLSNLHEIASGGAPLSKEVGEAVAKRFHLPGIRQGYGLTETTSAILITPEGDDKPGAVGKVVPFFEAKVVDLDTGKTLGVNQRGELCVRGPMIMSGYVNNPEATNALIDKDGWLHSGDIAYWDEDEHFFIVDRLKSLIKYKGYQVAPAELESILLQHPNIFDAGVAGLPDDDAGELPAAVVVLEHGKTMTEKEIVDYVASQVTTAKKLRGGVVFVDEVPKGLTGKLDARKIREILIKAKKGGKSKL
#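 Assay system – cell-free luciferase reagent · Medium – PBS-based ATP solution · Dosing – test compounds dosed from 2 mM stocks in 100% DMSO · Timing – 10 min, room temperature · Technique – light output (luminescence) · Measure – luminescence gain marking luciferase activators · Controls – No-ATP low control, compound-free enzyme-plus-ATP high control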
# APP 5'UTR act: activates APP 5'UTR luciferase reporter | SH-SY5Y APP 5'UTR luciferase reporter, luminescence; zero percent = DMSO vehicle wells | activation, % at 2 µM | 190,000 tested, 1% active | AID 1276;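 active = activation above a set limit, based on mean plus 3 SD of controls, cut at about 140% in these data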
# FLuc inh counter: counter-screen for luciferase assay inhibitors: firefly luciferase inhibition; P08659; ATPLite firefly luciferase biochemical luminescence, 10 min; inhibition, % at 10 µM; 200,000 tested, 1.5% active; AID 1006;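 active = inhibition above about 50% when tested at 10 µM, limit read from the data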
# C8 TRAIL sens: sensitizes caspase-8 expressing cells to TRAIL. NB7+C8 cells + TRAIL, ATPlite viability luminescence. inhibition (viability loss, TRAIL sensitization), % at 10 µM. 360,000 tested, 1% active;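 active = compounds causing at least 50% loss of cell viability in the single-dose screen, relative to plate controls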
# PPC-1+TRAIL kill: kills PPC-1 cancer cells in the presence of TRAIL | PPC-1 cells + TRAIL, ATPLite viability luminescence | AID 1443 | 220,000 tested, 0.41% active | cell killing (% activity), % at 4 µM or 5 µM;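 active = cell killing above 50% in the first pass at 4 µM, then a duplicate retest at 5 µM averaging 50% or more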;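 also: plate controls were cells with TRAIL plus DMSO for no effect and medium-only wells lacking cells for full effect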
# NF-kB expr up: NF-kB expression increase, human neuronal cells; NF-kB reporter expression; hits give high values; fold change at 12.5 µM; 190,000 tested, 1.6% active; in the data active = fold change above about 3.3
# * marks the source's active call; other numbers are inactive results; . = no result given; ! = not confirmed by another sample. The list is not random: actives were taken first. Their share in the collection is about 2.2%.
SMILES,FLuc stim CS,APP 5'UTR act,FLuc inh counter,C8 TRAIL sens,PPC-1+TRAIL kill,NF-kB expr up
Cc1ccnc(NC(=O)c2ccccc2[N+](=O)[O-])c1,0.8,5,17,-1,7,1.4
Cc1cc(C)c2cc(C#N)c(NCCNC(=O)c3ccccn3)nc2c1,.,.,.,-7,.,.
COC(=O)[C@@]12C[C@@H](CC(=O)NCCC(C)C)C(=O)N(Cc3cccc4ccccc34)C1=CCC(C)(C)C2,.,.,.,4,.,.
COc1ccc(C(=O)Nc2cccc(-c3ccc(N4CCOCC4)nn3)c2)cc1OC,.,.,.,64*,.,.
CCCNC(=O)Nc1nc(C(N)c2ccc(OC)cc2)cs1 (centres undefined),.,.,.,-28,.,.
COC(=O)[C@@]12C[C@@H](CC(=O)N3CCOCC3)C(=O)N(Cc3ccc4c(c3)OCO4)C1=CCC(C)(C)C2,.,.,.,-24,.,.
Cc1ccc(O)c(N/C=C/C(=O)c2ccc(F)cc2)c1,.,.,.,60*,.,.
FC(F)(F)c1cc(Cl)c2nc(-c3ccccc3)c(Cc3cccc(Cl)c3)n2c1,.,.,.,20,.,.
Cc1cc(C=C2C(=O)c3ccccc3C2=O)c(C)n1-c1ccc(C(=O)O)cc1,1.1,-2,-7,6,8,0.98
Cc1cc(/C=C2/SC(=O)N(CC(=O)N3CCOCC3)C2=O)c(C)n1-c1ccccc1F,0.1,71,87*,3,53*,2.9
C/C(O)=C(/C#N)c1nc2ccccc2[nH]1,1,.,-5,0,4,1.2
Cc1ncsc1C(=O)Nc1nc2c(s1)CCCC2,0.5,101,45,13,17,3.2
O=C(COc1ncnc2ccccc12)c1ccc2c(c1)OCCO2,0.6,171*,45,21,20,3.8*
CC(C)(C)c1ccc(CC(=O)N2CCC2(C)C(=O)NS(=O)(=O)c2ccccc2Cl)cc1 (centres undefined),.,.,.,2,.,.
Cc1cccc(CSc2nc3ccccc3c(=O)n2C)c1,.,.,.,15,.,.
Nc1nn2cc(-c3ccc(Br)cc3)nc2c2ccccc12,.,.,.,51*,40,.
CCOc1ccc(C(=O)NCC(=O)OCC(=O)Nc2ccc(C)c(S(=O)(=O)N(C)C)c2)cc1,0.4,15,65*,2,25,1.6
CC1=NN(c2ccccc2)C(=O)/C1=C/c1c(O)n(-c2ccc(F)cc2)[nH]c1=O,0.4,39,63*,33,31,1.5
COCCNC(=O)C1(C)CCCN(Cc2csc(-c3ccc(Cl)cc3)n2)C1 (centres undefined),.,.,.,-2,.,.
COc1cccc(NC(=O)Nc2ccc3nc(C)c(C)nc3c2)c1,.,.,.,3,.,.
CCOC(=O)c1ccccc1NC(=O)/C=C/C(=O)O,1,5,0,-2,-2,1.1
CC1CCC(C(C)C)C(OC(=O)Cn2c(-c3ccccc3)[n+](C)c3ccccc32)C1 (centres undefined),1.1,19,-6,58*!,24,0.77
CC(=O)Nc1cccc(-c2cn3ccc(C)cc3n2)c1,0.2,98,76*,47,27,4.2*
COC(=O)[C@]12CCCCC=C1N(Cc1ccccc1)C(=O)[C@H](CC(=O)N1CCC(c3ccccc3)CC1)C2,.,.,.,31,.,.
NC(COCc1ccccc1)c1csc(Nc2ccccn2)n1 (centres undefined),.,.,.,-8,.,.
SMILES,FLuc stim CS,APP 5'UTR act,FLuc inh counter,C8 TRAIL sens,PPC-1+TRAIL kill,NF-kB expr up
CCOC(=O)[C@]12CCC=C1N(Cc1ccc3c(c1)OCO3)C(=O)[C@H](CC(=O)NCc1ccc(C)o1)C2,.,.,.,-13,.,.
CC(=O)Oc1ccc(NC(=O)CSc2ccccc2)cc1,1,-1,-2,4,-2,4.2*
CCCCN1CCCCC1(C)C(=O)NCc1ccc2c(c1)OCO2 (centres undefined),.,.,.,12,.,.
Cc1ccc(C2=NN(S(C)(=O)=O)C(c3cccs3)C2)cc1 (centres undefined),1,72,3,-32,13,3.8*
COc1cccc(-c2cc(C(=O)N3CCCCCC3)no2)c1,0.4,151*,62*,-8,32,7.2*
O=C1NC(=S)S/C1=C/c1ccc(N2CCOCC2)o1,0.4,-13,64*,17,25,1.2
Cc1noc(N)c1C(=O)Nc1ccc(C(C)(C)C)cc1,0.3,75,67*,56*,30,4*
Cc1ccc(/C=C/C(=O)c2ccccc2O)cc1,.,.,.,2,1,.
COc1ccccc1-c1ccc(Nc2ccc(C(=O)N3CCOCC3)cc2)nn1,1,2,-2,3,34,1.3
CC(C)(C)OC(=O)NCc1ccc(CNC(=O)c2[nH]cnc2C(=O)Nc2ccccc2F)cc1,.,.,.,56*,.,.
CCc1ccc(-c2cn3nc(C)c(C)nc3n2)cc1,0.2,2,84*,56*,.,2.9
COc1ccc(-c2csc(C)n2)cc1OC,1,14,-3,-34,9,1.9
CCCC(=O)Nc1ccccc1NC(=O)c1ccc(OCC)cc1,1,-17,1,-2,12,0.97
COc1cc(OC)cc(C2=Cc3ccccc3C(CC(=O)c3ccco3)N2c2ccc(-c3ccc(C(N)=O)cc3)cc2)c1 (centres undefined),.,.,.,-16,.,.
O=C(Nc1cccc(S(=O)(=O)C(F)F)c1)c1ccc(S(=O)(=O)N2CCCC2)cc1,1,7,-3,-6,-11,0.55
O=S1(=O)N[C@@H](Cc2ccccc2)COc2cc(N3CCC[C@@H]3CO)ccc21,.,.,.,-1,.,.
O=C(Nc1cccnc1)c1cc(-c2ccc3c(c2)OCO3)on1,0.3,11,68*,10,17,5.5*
c1ccc(-c2cnc(-c3ccccc3)nc2)cc1,0.3,79,66*,75*,-2,9.4*
COc1ccccc1OC(C)C(=O)Nc1nc(-c2ccc(S(=O)(=O)N3CCOCC3)cc2)cs1 (centres undefined),1,-10,-3,0,5,0.87
CC1(C(=O)NCc2ccccc2)CSCC(=O)N1C1CC1 (centres undefined),.,.,.,-6,.,.
O=C(/C(C=Nc1ccc(F)cc1)=C(/O)c1ccco1)C(F)(F)F,0.2,106,79*,15,10,3.4*
COc1ccc(NC(=O)c2cc(-c3sc(NC(=O)c4ccccc4)nc3C)n(-c3ccc(Br)cc3)n2)cc1,.,.,.,1,.,.
Cc1cccc(C)c1OCC(=O)Nc1ncn[nH]1,1,0,-5,-2,12,1.1
CCCCNC(=O)C1(C)CCN1C(=O)c1ccc(F)cc1Cl (centres undefined),.,.,.,-9,.,.
O=C1N/C(=C/c2ccc(N3CCOCC3)o2)C(=O)N1c1ccccc1,0.9,-54,6,10,18,6.2*
SMILES,FLuc stim CS,APP 5'UTR act,FLuc inh counter,C8 TRAIL sens,PPC-1+TRAIL kill,NF-kB expr up
COc1ccc(N(C(=O)CCl)C(C(=O)NC2CCCCC2)c2cccnc2)cc1 (centres undefined),1.1,-20,-10,94*,22,0.09
Cc1cc(/C=c2/sc3nc4ccccc4n3c2=O)c(C)n1-c1ccccn1,0.1,-60,90*,80*,5,0.17
CC(C)[C@H](NC(=O)[C@@H]1Cc2c([nH]c3ccccc23)C2c3ccccc3C(=O)N21)C(=O)N1CCC[C@H]1C(=O)O (some centres undefined),.,.,.,6,.,.
Cc1ccc(S(=O)(=O)N2C[C@H]3[C@H]4C(=O)N(Cc5ccccc5)C(=O)[C@H]4CC(=O)[C@H]3[C@@H]2c2ccccc2)cc1,.,.,.,4,.,.
Cc1cc(-c2ccccc2)nc(N/N=C/c2cccnc2)n1,0.3,8,74*,39,38,0.96
O=C(O)c1cccc(N/N=C/C2=C(Cl)c3cc(Cl)ccc3SC2)c1,1,195*,3,-7,0,5.2*
